Bioassay records from PubChem.
Rows were chosen to be rich in hits. Some 3% of all compounds tested hit in one or more screens of this group.
Insulin prom inh: TRM-6 insulin promoter activity inhibition; inhibition, % at 2 µM; 130,000 tested, 0.9% active; TRM-6 cells (human fetal islet line), insulin promoter-eGFP reporter, imaging; reporter expression induced with tamoxifen; AID 1273;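 active means inhibition above the mean plus 3 SD, with well images judged a real hit on visual review, cut at about 60% in these data, passing the limit was not always enough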
Yeast life ext: extends the lifespan of yeast; S. cerevisiae growth with nicotinamide, OD615; deaD strain in restrictive glucose medium; inhibition of the nicotinamide effect, % at 10 µM; 130,000 tested, 0.68% active;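 active means inhibition above a set limit, placed 3 SD over the median of all compounds, cut at about 26% in these data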;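 further: 0% = nicotinamide-treated wells and 100% = cells grown without nicotinamide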
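Buffer or medium: CSMM-D glucose medium, restrictive; test system: modified budding yeast, DeaD strain; compound: single dose 10 µM compound, 0.25% DMSO; schedule: culture preincubation 4 h, compound exposure 48 h, both 30 °C; detection: optical density (absorbance) at 615 nm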
Yeast growth inh: chemicals that inhibit yeast BB579 growth in restrictive medium (lifespan-shortening candidates); S. cerevisiae BB579 growth, OD615, 48 h; inhibition, % at 10 µM; 140,000 tested, 0.51% active;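 active means inhibition above a set limit, 3 SD over the mean compound inhibition, cut at about 44% in these data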
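System: Saccharomyces cerevisiae DeaD strain BB579, replicative lifespan model yeast | Buffer or medium: Restrictive glucose-based CSMM-D medium | Times: 4 h preincubation and 48 h exposure at 30 °C | Detection: OD615 turbidity measurement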
Insulin prom up: MIN6 insulin promoter up-regulation; 190,000 tested, 0.3% active; z-score at 5 µM; MIN6 insulin promoter-GFP reporter, high-content imaging; stronger effect = higher value;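 active means z-score above 3 at 5 µM with at least 500 cells counted in the well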
RAM inhibit: inhibitors of the yeast RAM network | 190,000 tested, 1.8% active | AID 868 | inhibition, % at 50 µM | S. cerevisiae dse1pr::URA3 reporter, 5-FOA growth OD615, 2 d; analog-sensitive cbk1-as2 kinase mutant strain;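 active means inhibition above a set limit, 3 SD over mean compound inhibition, cut at about 8.4% in these data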;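 further: 0% = DMSO-only wells with no growth and 100% = 10 µM 1-NA-PP1 full growth; inhibition rescues growth on 5-FOA so higher OD means more RAM inhibition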
* hit, by the source's call; ? = inconclusive; · = not tested or not shown.

SMILES	Insulin prom inh	Yeast life ext	Yeast growth inh	Insulin prom up	RAM inhibit
Cc1cc(C)c(S(=O)(=O)Nc2ccccc2C(=O)OCC(=O)NCc2ccccc2)c(C)c1	·	·	·	-0.51	8.7*
COc1ccc(Oc2ccc(N/C=C/C(=O)C(C)(C)C)cc2)cc1	·	·	·	0.5	1
O=C(NCCc1ccccn1)C(F)(F)C(F)(F)C(F)(F)C(F)(F)C(F)(F)C(F)(F)C(F)(F)C(F)F	·	33*	-26	0.31	-1
O=C(NC(Cc1ccc2c(c1)OCO2)C(=O)N1CCCC1C(=O)O)c1ccccc1 (stereo not given)	87*	-6	7	1.4	-1
Cc1cc(C(=O)COc2ncnc3sccc23)c(C)n1C1CC1	·	55	6	2.5	0
Cc1[nH]c2ccc(-c3n[nH]c(=S)n3-c3ccccc3)cc2c1C	9	1	-23	0.03	4
O=C(Nc1ccc(N2CCOCC2)nc1)c1ccccc1Cl	·	·	·	-0.07	·
O=C(NCc1ccccc1Cl)C1CCN(C(=O)c2sccc2-n2cccc2)CC1	?	-1	-29	1.5	8.9*
Cc1ccccc1C(=O)NNC(=S)NC(=O)COc1ccccc1	30	12	70*	0.26	4
Cc1nn(-c2c(Cl)cc(Cl)cc2Cl)c(=O)c2ccccc12	16	49*	-6	3.4*	1
CCCCC/C(=N\NC(=O)Nc1ccccc1)c1ccccc1	-50	·	·	0.04	9.5*
Cc1cc(N2CCOCC2)ccc1/C=C1\SC(=O)N(C(C)C)C1=O	·	-13	-15	-0.96	11*
CCn1c(=O)c2cc(C(=O)NC(C)C)sc2c2ccccc21	·	·	·	0.73	·
CC(=O)N1CCN(Cc2nc3cc(NC(=O)c4ccccc4)ccc3n2C)CC1	0	0	-31	3.4*	1
Clc1ccc2c(N/N=C/c3cccnc3)ccnc2c1	93*	·	·	-0.3	3
CC(C)(C)N1OC2CC1c1nc3ccccc3n1C2 (stereo not given)	·	·	·	-0.58	·
CC(OC(=O)c1ccc(S(=O)(=O)N(C)c2ccccc2)cc1)C(=O)NCCC1=CCCCC1 (stereo not given)	-9	3	-15	·	8.8*
c1ccc(-n2cc(CNCCc3cscn3)c(-c3ccc4c(c3)OCO4)n2)cc1	·	·	·	·	1
Cc1ccc(CN=C(Nc2ccccc2)NC2CCCCC2)cc1	·	·	·	-1.1	2
Cc1cc(-c2ccccc2)nc(SCC(=O)c2cccc([N+](=O)[O-])c2)n1	·	-25	-11	-0.98	11*
CCC(C)NC(=S)N1CCN(C)CC1 (stereo not given)	·	·	·	-0.28	5
O=C1c2cccc3c(Cl)ccc(c23)C(=O)N1O	·	-10	82*	-0.79	0
CC(C)CCNC(=O)c1cc(-c2ccco2)nc2ccccc12	-11	-5	-25	0.25	4
CCCCn1c(=O)[nH]c2nc3cc(N)ccc3nc2c1=O	·	0	-16	4.8*	3
Cn1c(N)c(C(=O)COC(=O)c2cc(-c3ccccc3)nc3ccccc23)c(=O)n(Cc2ccccc2)c1=O	45	30*	-34	-0.19	3
SMILES	Insulin prom inh	Yeast life ext	Yeast growth inh	Insulin prom up	RAM inhibit
COCCCN1C(=O)C(=O)/C(=C(/O)c2ccccc2)C1c1ccc2c(c1)OCO2 (stereo not given)	·	4	-64	-0.23	9.7*
O=C1CN(c2nc3nonc3nc2N2CCCCC2)CCN1	·	·	·	-0.39	1
CSc1ccccc1NC(=O)CN(c1ccccc1Br)S(C)(=O)=O	-32	21	-44	0.8	1
O=C(NCc1ccco1)c1c(O)c2cccc3c2n(c1=O)CCC3	-9	47*	-46	0.08	6
O=[N+]([O-])c1ccc(C2=NN(CCO)C(=Nc3ccc(OC(F)(F)F)cc3)SC2)cc1	·	·	·	-0.35	·
C=CCN(CC=C)S(=O)(=O)c1ccc(NC(=S)NC(=O)c2ccco2)cc1	-43	26	-64	-0.49	3
CC(c1ccccc1)N1CCn2c(nc3cc(NC(=O)NC4CCCCC4)ccc32)C1 (stereo not given)	-31	-4	-74	-0.08	3
CCOC(=O)N1CCN(C(=O)CNC2CCCCCCC2)CC1	·	·	·	·	1
Cc1cc(C)c(C(=O)COC(=O)CCNS(=O)(=O)c2c(Cl)cccc2Cl)cc1C	40	5	-15	0.4	10*
CC(=O)c1cccc(NC(=O)Cc2coc3cc4c(cc23)CCC4)c1	-19	-4	-60	·	3
COc1ccc(CCn2c(N)c(S(=O)(=O)c3cccs3)c3nc4ccccc4nc32)cc1OC	·	-4	-16	·	8.4*
CS(=O)(=O)n1nc(-c2ccc(Cl)cc2)nc1N	·	·	·	1.2	3
Cc1ccc(/C=N/NC(=O)Cn2nnc(N)n2)o1	·	·	·	-0.17	·
COc1ccc(-c2noc(CSc3nnc(Cc4ccccc4)n3-c3ccc(Cl)cc3)n2)cc1	-31	-4	-34	-0.19	10*
CSc1nc(SCC(=O)NCc2ccco2)c2c3c(sc2n1)COC(C)(C)C3	4	-9	-74	0.69	2
CC1CC1C(=O)OCC(=O)NC(=O)NC12CC3CC(CC(C3)C1)C2 (stereo not given)	100*	·	·	-1.2	0
Cc1cccc(-n2ncc3c(Nc4c(C)n(C)n(-c5ccccc5)c4=O)ncnc32)c1	100*	-11	0	0.42	7
OCCC1CN(Cc2cccn2-c2cccnc2)CCN1C1CCCCC1 (stereo not given)	·	·	·	1.1	0
c1ccc(C2=Nn3c(nnc3-c3ccco3)SC2)cc1	16	·	·	0.46	9.3*
COC(=O)C(NC(C)=O)(Nc1ccc(C)cn1)C(F)(F)F (stereo not given)	·	·	·	0.08	·
Cc1csc(NC(=O)[C@@H]2CCCN2C(=O)c2cccs2)n1	-11	·	·	0.31	2
COc1ccccc1/C=N/N1C(=O)C(CC(=O)Nc2ccc([N+](=O)[O-])cc2OC)SC1=Nc1cccc(C)c1C (stereo not given)	-50	·	·	·	11*
OC(COc1ccc2c(c1)OCO2)CN1CCN(c2ccc(F)cc2)CC1 (stereo not given)	·	·	·	-0.59	1
CCn1c(SCC(=O)c2c[nH]c3ccccc23)nc2cc(S(=O)(=O)N3CCOCC3)ccc21	59	8	-26	3.1*	8
CSc1nnc(C)c(=O)n1COC(=O)COc1ccc(Cl)cc1	-58	·	·	-0.28	0
SMILES	Insulin prom inh	Yeast life ext	Yeast growth inh	Insulin prom up	RAM inhibit
O=C(NCc1ccccc1)C1=C[C@H](C2CCCCC2)C[C@H](OCc2ccc(CO)cc2)O1	·	·	·	-0.49	11*
CCCCC(=O)N(CCOC)c1nnc(-c2ccccc2C)s1	·	·	·	-0.11	7
COc1cc(OC)c2c(c1O)OC(c1ccccc1)CC2=O (stereo not given)	·	·	·	-0.54	-1
CC(C)(C)C(=O)NC1(C(F)(F)F)NC(=O)N(c2ccccc2F)C1=O (stereo not given)	·	·	·	-0.21	·
CC1CC(NC(=O)N(C)C)N(C)C(=O)N1 (stereo not given)	-33	7	-45	0.23	2
COc1ccc(Cn2c(S(=O)(=O)CC(N)=O)nc3ccccc32)cc1[N+](=O)[O-]	·	·	·	2.5	3
CCOC(=O)c1cc2c(=O)n3ccccc3nc2n(C(C)C)c1=NC(=O)c1c(-c2c(F)cccc2Cl)noc1C	·	1	-22	-1.1	10*
CCc1ccc(C(=O)CN2C(=O)NC(C)(CCc3ccccc3)C2=O)cc1 (stereo not given)	-78	46*	-28	0.26	5
Cc1ccc(-c2nnn(CCC(=O)N3CCCCC3C)n2)cc1 (stereo not given)	71*	-7	-25	0.07	1
NC(=O)c1cccc(N=Cc2cc(Cl)cc(Cl)c2O)c1	0	·	·	0.34	-1
